The source made the active and inactive calls. The calls are words filed in the database; no cut-off is given here.
Experiments:
[1] = target: T1, Nicotinamide phosphoribosyltransferase (Homo sapiens, UniProt P43490); assay: Inhibition of nicotinamide phosphoribosyltransferase-catalyzed conversion of nicotinamide to nicotinamide mononucleotide
Outline: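 Coupled-enzyme format: Nampt turnover of nicotinamide to NMN monitored through a downstream coupled reaction; IC50 determined.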
Target sequence in this assay (P43490 whole entry): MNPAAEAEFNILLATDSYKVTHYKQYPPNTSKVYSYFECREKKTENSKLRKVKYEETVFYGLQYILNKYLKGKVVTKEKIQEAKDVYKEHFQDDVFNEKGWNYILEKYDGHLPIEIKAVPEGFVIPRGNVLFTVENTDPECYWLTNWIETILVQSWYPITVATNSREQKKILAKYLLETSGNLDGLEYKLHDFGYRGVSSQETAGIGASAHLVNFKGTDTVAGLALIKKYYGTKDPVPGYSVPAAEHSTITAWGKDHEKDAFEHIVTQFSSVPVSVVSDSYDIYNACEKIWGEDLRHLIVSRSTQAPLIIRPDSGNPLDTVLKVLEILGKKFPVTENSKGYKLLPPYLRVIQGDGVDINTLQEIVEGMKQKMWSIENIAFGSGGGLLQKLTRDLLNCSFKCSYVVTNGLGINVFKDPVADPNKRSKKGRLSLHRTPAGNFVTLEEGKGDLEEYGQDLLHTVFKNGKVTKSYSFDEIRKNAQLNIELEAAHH

[2] = system: HCT-116; assay: Cytotoxicity against human HCT116 cells after 72 hrs; type: functional
Outline: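 HCT116 colon carcinoma cells treated with compound for 72 h; viability read out as cellular ATP levels.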

[3] = target: T1, Nicotinamide phosphoribosyltransferase; assay: Inhibition of Nampt activity in H2O2-induced DNA damage in human MCF10A cells stably transfected with PIK3CA (H1047R) assessed as loss of PARP activity; type: cell-based; settings: MCF-10A
Target sequence in this assay (P43490 whole entry, looked up): as the sequence (P43490 whole entry) above

[4] = target: T1, Nicotinamide phosphoribosyltransferase; assay: Inhibition of nicotinamide phosphoribosyltransferase-catalyzed conversion of nicotinamide to nicotinamide mononucleotide at 10 uM
Target sequence in this assay (P43490 whole entry, looked up): as the sequence (P43490 whole entry) above

[5] = target: T1, Nicotinamide phosphoribosyltransferase; assay: Inhibition of nicotinamide phosphoribosyltransferase-mediated decrease in cellular NAD level
Target sequence in this assay (P43490 whole entry): as above

[6] = system: WIL2; assay: Cytotoxicity against human W1L2 cells; type: functional, cell-based
[7] = system: HCT-116; assay: Cytotoxicity against human HCT116 cells after 72 hrs in presence of 10 uM exogenous nicotinic acid; type: functional, cell-based; settings: HCT-116, 72 h
Outline: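 HCT116 colon carcinoma cells treated for 72 h with compound plus 10 μM exogenous nicotinic acid to test whether killing depends on Nampt; viability read out as cellular ATP levels.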

[8] = target: Thymidylate synthase (Homo sapiens, UniProt P04818); assay: Inhibition of thymidylate synthase
Sequence of Thymidylate synthase (P04818 whole entry): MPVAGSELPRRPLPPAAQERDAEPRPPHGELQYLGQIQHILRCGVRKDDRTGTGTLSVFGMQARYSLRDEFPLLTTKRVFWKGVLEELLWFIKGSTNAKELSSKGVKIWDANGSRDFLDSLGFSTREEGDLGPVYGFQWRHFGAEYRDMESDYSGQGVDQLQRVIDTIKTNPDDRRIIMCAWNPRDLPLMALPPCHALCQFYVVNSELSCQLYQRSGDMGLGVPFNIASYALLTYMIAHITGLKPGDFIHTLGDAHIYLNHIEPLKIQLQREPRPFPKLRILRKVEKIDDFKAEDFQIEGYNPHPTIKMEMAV

[9] = target: T1, Nicotinamide phosphoribosyltransferase; assay: Inhibition of nicotinamide phosphoribosyltransferase-catalyzed conversion of nicotinamide to nicotinamide mononucleotide relative to untreated enzyme; settings: concentration not given here
Target sequence in this assay (P43490 whole entry, looked up): as the sequence (P43490 whole entry) above

Row | SMILES | IC50 [1] [nM] | Activity [2] [µM] | inhibitory concentration [3] [µM] | other results
1 | CCCCN(Cc1ccccc1Cl)c1ccc(C(=O)NCc2cccnc2)cc1 | > 10000 | – | – | –
2 | CC(C)=CCN(Cc1cc2c(=O)n(C)nnc2cc1Cl)c1ccc(C(=O)NCc2cccnc2)cc1 | – | 0.003 | 0.0017 | –
3 | Cc1nc2ccc(CN(C(=O)C3CC3)c3ccc(C(=O)NCc4cccnc4)cc3)cc2c(=O)n1C | > 10000 | >10 | 2.6 | –
4 | CCN(Cc1ccccc1Cl)c1ccc(C(=O)NCc2cccnc2)cc1 | 330 | >10 | > 5 | –
5 | Cc1nc2c(c(=O)[nH]1)CN(C(=O)c1ccc(C(=O)NCc3cccnc3)cc1)CC2 | 7200 | >10 | > 5 | –
6 | C#CCN(Cc1ccc2nc(C)n(C)c(=O)c2c1)c1ccc(C(=O)NCC2CCCNC2)cc1 (centres undefined) | > 10000 | – | – | inhibition [4]: inactive
7 | O=C(CCCCCCCn1cc(-c2cccnc2)nn1)Nc1ccccc1-c1ccccc1 | – | – | – | IC50 [5]: 3 nM
8 | Cc1noc(C)c1CN(Cc1ccc2nc(C)n(C)c(=O)c2c1)c1ccc(C(=O)NCc2cccnc2)cc1 | 210 | 5.3 | 0.012 | –
9 | Cc1[nH]c2nc(N)[nH]c(=O)c2c1Sc1ccc(C(=O)NCc2cccnc2)cc1 | 2800 | – | > 5 | –
10 | C#CCN(Cc1cc2c(O)nc(C)nc2cc1Br)c1ccc(C(=O)NCc2cccnc2)cc1 | – | – | – | EC50 [6]: 2.8 nM
11 | CC(C)=CC(=O)N(Cc1cc2c(=O)n(C)cnc2cc1Cl)c1ccc(C(=O)NCc2cccnc2)cc1 | 660 | 4.1 | 0.37 | –
12 | O=C(NCc1cccnc1)c1ccc(N(Cc2ccccc2)Cc2ccccc2Cl)cc1 | 110 | 0.7 | 0.17 | –
13 | Nc1nc(N)c2c(CCc3ccc(C(=O)NCc4cccnc4)cc3)c[nH]c2n1 | 600 | >10 | > 5 | –
14 | C#CCN(Cc1ccc2nc(C)n(C)c(=O)c2c1)c1ccc(C(=O)NCc2ccc(Cl)cc2)cc1 | 150 | >10 | > 5 | –
15 | Cc1c(Sc2ccc(C(=O)NCc3cccnc3)cc2)[nH]c2nc(N)nc(N)c12 | 1200 | – | – | –
16 | Cn1cnc2cc(Cl)c(CN(CC(N)=O)c3ccc(C(=O)NCc4cccnc4)cc3)cc2c1=O | 56 | >10 | > 1 | EC50 [7]: > 10000 nM

Row | SMILES | IC50 [1] [nM] | Activity [2] [µM] | inhibitory concentration [3] [µM] | other results
17 | CC(C)CN(Cc1ccccc1Cl)c1ccc(C(=O)NCc2cccnc2)cc1 | 420 | – | – | –
18 | C#CCN(Cc1ccc2nc(C)n(C)c(=O)c2c1)c1ccc(C(=O)NCc2cccc(F)c2)cc1 | 250 | >10 | > 5 | –
19 | C#CCCN(Cc1ccc2nc(C)n(C)c(=O)c2c1)c1ccc(C(=O)NCc2cccnc2)cc1 | 950 | 6.3 | 2.9 | –
20 | C#CCN(Cc1cc2c(=O)[nH]c(C)nc2cc1Br)c1ccc(C(=O)NCc2ccncc2)cc1 | – | – | – | IC50 [8]: 156 nM
21 | Cc1c(Sc2ccc(C(=O)NCCc3cccnc3)cc2)[nH]c2nc(N)nc(N)c12 | 90 | >10 | – | –
22 | CC(C)=CC(=O)N(Cc1ccc2nc(C)n(C)c(=O)c2c1)c1ccc(C(=O)NCc2cccnc2)cc1 | > 10000 | >10 | 2.2 | –
23 | C#CCN(Cc1cc2c(=O)[nH]c(C)nc2cc1Br)c1ccc(C(=O)NCc2ccccn2)cc1 | – | – | – | inhibition [9]: 90%; IC50 [8]: 156 nM
24 | C#CCN(Cc1ccc2nc(C)n(C)c(=O)c2c1)c1ccc(C(=O)NCc2ccccc2F)cc1 | 34 | 9.7 | > 5 | –
25 | C#CCN(Cc1ccc2nc(C)n(C)c(=O)c2c1)c1ccc(C(=O)NCc2ccc(F)cc2F)cc1 | 49 | >10 | > 5 | –
26 | C#CCN(Cc1cc2c(=O)n(C)c(C)nc2cc1Cl)c1ccc(C(=O)NCc2nc3ccccc3[nH]2)cc1 | 40 | 5.7 | 3.2 | –
27 | C#CCN(Cc1ccc2nc(C)n(C)c(=O)c2c1)c1ccc(C(=O)NCc2nc3ccccc3[nH]2)cc1 | 130 | 5.4 | > 5 | –
28 | C#CCN(Cc1coc2nc(N)nc(N)c12)c1ccc(C(=O)NCc2cccnc2)cc1 | > 10000 | >10 | > 5 | –
29 | C#CCN(Cc1ccc2nc(C)n(C)c(=O)c2c1)c1ccc(C(=O)NCc2ccc(F)c(F)c2F)cc1 | 98 | >10 | > 5 | –
30 | CN(Cc1ccccc1Cl)c1ccc(C(=O)NCc2cccnc2)cc1 | > 10000 | – | – | –
31 | C#CCN(Cc1ccc2nc(C)n(C)c(=O)c2c1)c1ccc(C(=O)NCc2ccc3c(c2)OCO3)cc1 | 85 | >10 | > 5 | –
32 | Cc1nc2ccc(CN(CC3CC3)c3ccc(C(=O)NCc4cccnc4)cc3)cc2c(=O)n1C | 2600 | 0.11 | 0.019 | –

The next lines start with results.

Row | IC50 [1] [nM] | SMILES | Activity [2] [µM] | inhibitory concentration [3] [µM] | other results
33 | 1.3 | O=C(NCc1cccnc1)c1ccc(N(Cc2ccccc2Cl)CC2CC2)cc1 | 0.059 | 0.011 | –
34 | 0.79 | C#CCN(Cc1cc2c(=O)n(C)c(CO)nc2cc1Cl)c1ccc(C(=O)NCc2cccnc2)cc1 | 0.0016 | 0.0001 | –
35 | 0.31 | C#CCN(Cc1cc2c(=O)n(C)c(CN3CCN(C)CC3)nc2cc1Cl)c1ccc(C(=O)NCc2cccnc2)cc1 | 0.00046 | 5e-05 | EC50 [6]: 0.49 nM
36 | 1.4 | CC(C)=CCN(Cc1ccc2nc(C)n(C)c(=O)c2c1)c1ccc(C(=O)NCc2cccnc2)cc1 | 0.0035 | 0.00023 | –
37 | 0.55 | C#CCN(Cc1cc2c(=O)n(C)c(C)nc2cc1Cl)c1ccc(C(=O)NCc2cccnc2)cc1 | 0.0021 | 0.00045 | –
38 | 25 | CC(C)=CCN(Cc1cc2c(=O)n(C)c(C)nc2cc1Cl)c1ccc(C(=O)NCc2nc3ccccc3[nH]2)cc1 | 6.4 | > 5 | –
39 | 31 | CC(C)=CCN(Cc1ccc2nc(C)n(C)c(=O)c2c1)c1ccc(C(=O)NCc2nc3ccccc3[nH]2)cc1 | 1.4 | 0.7 | –
40 | 30 | C#CCN(Cc1ccc2nc(C)n(C)c(=O)c2c1)c1ccc(C(=O)NCc2ccc(F)c(F)c2)cc1 | >10 | > 5 | –
41 | 1.2 | CC(C)=CCN(Cc1ccc2ncn(C)c(=O)c2c1)c1ccc(C(=O)NCc2cccnc2)cc1 | 0.004 | 0.0004 | –
42 | 6.1 | CC(C)CCN(Cc1ccccc1Cl)c1ccc(C(=O)NCc2cccnc2)cc1 | 0.39 | 0.0079 | EC50 [7]: > 10000 nM
43 | 12 | C#CCCN(Cc1cc2c(=O)n(C)cnc2cc1Cl)c1ccc(C(=O)NCc2cccnc2)cc1 | 0.15 | 0.03 | –
44 | 0.3 | C#CCN(Cc1cc2c(=O)n(C)c(CN3CCN(CCCN)CC3)nc2cc1Cl)c1ccc(C(=O)NCc2cccnc2)cc1 | 0.018 | 0.0018 | –
45 | 3.8 | Cn1cnc2cc(Cl)c(NCc3ccc(C(=O)NCc4cccnc4)cc3)cc2c1=O | 0.42 | 0.0093 | –
46 | 3.6 | C#CCN(Cc1ccc2nc(C)n(C)c(=O)c2c1)c1ccc(C(=O)NCc2cccnc2)cc1 | 0.034 | 0.0095 | –
47 | 13 | Cn1cnc2cc(Cl)c(CN(CC3CC3)c3ccc(C(=O)NCc4cccnc4)cc3)cc2c1=O | 0.11 | 0.012 | –
48 | 11 | CC(C)=CCN(Cc1cc2c(=O)n(C)c(C)nc2cc1Cl)c1ccc(C(=O)NCc2cccnc2)cc1 | 0.0095 | 0.0018 | EC50 [7]: > 10000 nM
49 | 12 | Cn1cnc2cc(Cl)c(C(=O)Nc3ccc(C(=O)NCc4cccnc4)cc3)cc2c1=O | 0.73 | 0.048 | –
50 | 4.2 | C#CCN(Cc1ccccc1Cl)c1ccc(C(=O)NCc2cccnc2)cc1 | 2.4 | 0.15 | EC50 [7]: > 10000 nM
51 | 29 | Cc1nc2c(c(=O)[nH]1)CN(C(=O)Nc1ccc(C(=O)NCc3cccnc3)cc1)CC2 | >10 | > 5 | –
52 | 12 | C#CCN(Cc1ccc2ncn(C)c(=O)c2c1)c1ccc(C(=O)NCc2cccnc2)cc1 | 0.3 | 0.025 | –
53 | 15 | CCCN(Cc1ccccc1Cl)c1ccc(C(=O)NCc2cccnc2)cc1 | 3.5 | 0.24 | –
54 | 1.9 | CC(C)=CCN(Cc1ccccc1Cl)c1ccc(C(=O)NCc2cccnc2)cc1 | 0.016 | 0.0032 | EC50 [7]: > 10000 nM
55 | 2.6 | CC(C)=CCN(Cc1cc2c(=O)n(C)cnc2cc1Cl)c1ccc(C(=O)NCc2cccnc2)cc1 | 0.0073 | 0.0005 | EC50 [7]: > 10000 nM
56 | 2.9 | C/C=C/CN(Cc1ccc2nc(C)n(C)c(=O)c2c1)c1ccc(C(=O)NCc2cccnc2)cc1 | 0.0044 | 0.0016 | –
57 | 1.5 | C/C=C/CN(Cc1ccccc1Cl)c1ccc(C(=O)NCc2cccnc2)cc1 | 0.099 | 0.0089 | –

— ChEMBL document CHEMBL1800028, “Analogues of 4-[(7-Bromo-2-methyl-4-oxo-3H-quinazolin-6-yl)methylprop-2-ynylamino]-N-(3-pyridylmethyl)benzamide (CB-30865) as potent inhibitors of nicotinamide phosphoribosyltransferase (Nampt)” (J Med Chem, 2010)
